Runt-SMMHC FRET: blocks binding of human RUNX1 Runt domain to CBFb-SMMHC; Cerulean-Runt/Venus-CBFb-SMMHC FRET ratio 530/480, 1 h; inhibition, % at 20 µM; 220,000 compounds, 0.74% hits; AID 1434;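 active = mean inhibition across duplicate retests at 20 µM reaching about 50%, limit read from the data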;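 also: 0% = DMSO wells and 100% = wells with excess untagged CBFb-SMMHC; inhibitors lower the FRET ratio by blocking Runt binding to CBFb-SMMHC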
RanGTP-Imp inh: inhibitors of RanGTP-importin-beta interaction, primary screen, biochemical, FRET, CFP-Ran, YFP-importin-beta, homogeneous; cell-free CFP-Ran/YFP-importin-beta FRET ratio; inhibition, % (test concentration not listed); 300,000 compounds, 1.1% hits; AID 2216;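 active = more than half of the replicate wells show a fall in the fluorescence ratio signal beyond about 16%, limit read from the data, passing the limit was not always enough; inconclusive = exactly half of the replicate wells pass the set limit; inactive = fewer than half of replicates pass the limit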;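 also: 0% = DMSO wells and 100% = Ran loaded with GDP instead of GTP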
TbHK1 inh: T. brucei hexokinase 1 inhibition; recombinant TbHK1, G6PDH-coupled NADH A340; inhibition, % at 10 µM; 220,000 compounds, 0.11% hits; AID 1430;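 active = inhibition of 50% or more in the single-dose primary screen; inactive = inhibition below 50%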
Hck-Nef inh: human Hck-Nef kinase inhibition | AID 463187 | Recombinant Hck-YEEI plus Nef, Z-Lyte FRET kinase assay | inhibition, % at 20 µM | P08631 | 220,000 compounds, 0.68% hits;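 active = Hck-Nef kinase inhibition above about 50%, limit read from the data; inactive = inhibition below that limit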;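 also: 0% = DMSO with Hck plus Nef and 100% = Hck alone without Nef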
Runt-CBFb FRET: Runt domain-CBFb interaction inhibition. Q01196+Q13951. Cerulean-Runt/Venus-CBFb FRET ratio 530/480, 1 h. inhibition, % at 20 µM. 220,000 compounds, 0.46% hits;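 active = inhibition over about 50% at 20 µM in the single-dose screen, limit read from the data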;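 also: 0% = DMSO wells and 100% = excess unlabeled CBFb competitor control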
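test system = Cerulean-tagged RUNX1 Runt domain (FRET donor) fusion protein | reagent = Venus-CBFb binding partner, 100 nM | incubation = protein complex preformed 1 h, compound exposure 1 h, room temperature, dark | detection = FRET fluorescence | read-out basis = loss of energy transfer signal | controls = 5 µM unlabeled CBFb as full-inhibition high control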
Runt-CBFb TRFRET: disrupts human RUNX1 Runt domain binding to CBFb. shares compounds with Runt-CBFb FRET. TR-FRET RUNX1 Runt domain-CBFb binding. inhibition, % at 20 µM. 480 compounds, 20% hits. AID 1502; in the data active = inhibition above about 40%
Active calls of the source: *; ? = inconclusive; · = no result given. In the library only some 1.9% were active in any assay of this set; here they are far more common.

SMILES	Runt-SMMHC FRET	RanGTP-Imp inh	TbHK1 inh	Hck-Nef inh	Runt-CBFb FRET	Runt-CBFb TRFRET
Cc1c(Cl)cccc1NC(=O)CCN1C(=O)C2CC=CCC2C1=O (centres undefined)	·	-5	·	·	·	·
C/C(=N\NC(=O)c1cccnc1)c1ccc(OC2OCCOC2Oc2ccc(/C(C)=N/NC(=O)c3cccnc3)cc2)cc1 (centres undefined)	2	-4	-6	24	1	·
CCCS(=O)(=O)N1CCCC(C(=O)c2ccccc2OC)C1 (centres undefined)	-2	-1	-6	12	-1	·
O=C(N/N=C/c1ccc(-c2cccc([N+](=O)[O-])c2)o1)c1ccccc1O	4	4	4	9	4	·
O=C1OC(c2ccc(F)cc2)=C/C1=C\c1ccc(O)cc1	·	-3	·	·	·	·
CCn1c(O)c(/C=N/NC(=O)c2ccncc2)c(=O)n(CC)c1=S	63*	2	-31	9	59*	-26
CNS(=O)(=O)c1ccc2nc(NC(=O)c3ccc(N4C(=O)CCC4=O)cc3)sc2c1	60	1	-34	21	55*	12
COC(=O)N/N=C/c1cc(C)n(-c2ccccc2)c1C	4	-4	14	-1	-1	·
CC(C)(C)OC(=O)N1CCC(C(=O)N2CCOCC2)CC1	0	1	1	6	84*	-50
CCc1nnc(NC(=O)CSc2nnc(-c3cccnc3)n2CC)s1	-9	?	-2	4	77*	-10
CCCC(C)c1nnc(NC(=O)c2cc(C(=O)OC)cc([N+](=O)[O-])c2)s1 (centres undefined)	45	1	-2	-1	53*	9
CCOC(=O)c1c(S(=O)(=O)N(C)C2CCCCC2)c(C)n(C)c1C	·	2	·	·	·	·
O=C(CSc1nnc(CNC(=O)c2ccco2)o1)Nc1ccc(Br)cc1	·	1	·	·	·	·
COc1cccc(N(C(=O)CNC(=O)c2ccco2)C(C(=O)NC2CCCC2)c2cccnc2)c1 (centres undefined)	·	3	·	·	·	·
C#CCOc1ccc(/C=C2/C(=O)NN(c3ccc(F)cc3)C2=O)cc1OC	·	0	·	·	·	·
NC1=NC(=O)/C(=C/c2cn(Cc3ccccc3)c3ccccc23)S1	2	5	-9	5	1	·
N=c1oc2ccc(Br)cc2cc1C(=O)NCc1ccc(F)cc1	·	2	·	·	·	·
Cc1cccc(N2C(=O)C(Cl)=C(N3CCOCC3)C2=O)c1	42	3	-3	-8	51*	18
CCOC(=O)c1c(/N=C/N(C)C)sc(/C=N/Nc2ccccc2)c1-c1ccccc1	131*	-14	-8	9	71*	-12
S=c1[nH]c(-c2ccc(Cl)cc2)cs1	35	3	0	13	50*	9
COc1ccc(C2CC(=O)N3CN(c4ccccc4F)CSC3=C2C#N)cc1OC (centres undefined)	87*	-158	-22	1	52*	17
CCOc1ccccc1NC(=S)N1CCN(c2cccc(OC)c2)CC1	·	-1	·	·	·	·
CCOc1ccccc1NC(=O)C(OC(=O)c1cc(C)oc1C)c1ccccc1 (centres undefined)	3	-5	37	7	54*	-13
COc1ccc(/C(O)=C2/C(=O)C(=O)N(CCN3CCOCC3)C2c2ccccn2)cc1 (centres undefined)	8	·	-16	-1	6	·
CCc1cccc(Nc2cnn(C34C[C@@H]5C[C@@H](CC(CC(=O)O)(C5)C3)C4)c(=O)c2Cl)c1	0	2	-20	23	0	·
SMILES	Runt-SMMHC FRET	RanGTP-Imp inh	TbHK1 inh	Hck-Nef inh	Runt-CBFb FRET	Runt-CBFb TRFRET
CCOC(=O)c1c(-c2ccccc2)oc2ccc(OC(C)=O)cc12	-1	-2	-1	1	52*	29
CCc1ccc2nc(NC(=O)c3ccc(N4C(=O)CCC4=O)cc3)sc2c1	0	6	-16	22	1	·
CN(C)S(=O)(=O)c1cccc(C(=O)NCc2ccco2)c1	2	-2	3	6	2	·
Oc1ccc(O)c(Cc2nc3ccccc3s2)c1	10	1	4	10	51*	43*
CC(C)C(=O)NC(Nc1cccc2cccnc12)C(Cl)(Cl)Cl (centres undefined)	3	1	-2	4	79*	48*
N=c1oc2ccc3ccccc3c2cc1-c1nnc2n1CCCCC2	108*	·	-27	23	52*	-6
NC(=O)CSCc1nc2ccccc2s1	-3	2	-7	8	0	·

Screens: PubChem BioAssay, several laboratories
